Measurements from ChEMBL document CHEMBL1148844, “5-((1H-pyrazol-4-yl)methylene)-2-thioxothiazolidin-4-one inhibitors of ADAMTS-5” (Bioorg Med Chem Lett, 2007).

Each compound was assayed against T1, A disintegrin and metalloproteinase with thrombospondin motifs 5 (Homo sapiens) (UniProt Q9UNA0) (assay: Inhibition of ADAMTS5 at 20 uM by FRET assay).
T1 sequence (whole entry): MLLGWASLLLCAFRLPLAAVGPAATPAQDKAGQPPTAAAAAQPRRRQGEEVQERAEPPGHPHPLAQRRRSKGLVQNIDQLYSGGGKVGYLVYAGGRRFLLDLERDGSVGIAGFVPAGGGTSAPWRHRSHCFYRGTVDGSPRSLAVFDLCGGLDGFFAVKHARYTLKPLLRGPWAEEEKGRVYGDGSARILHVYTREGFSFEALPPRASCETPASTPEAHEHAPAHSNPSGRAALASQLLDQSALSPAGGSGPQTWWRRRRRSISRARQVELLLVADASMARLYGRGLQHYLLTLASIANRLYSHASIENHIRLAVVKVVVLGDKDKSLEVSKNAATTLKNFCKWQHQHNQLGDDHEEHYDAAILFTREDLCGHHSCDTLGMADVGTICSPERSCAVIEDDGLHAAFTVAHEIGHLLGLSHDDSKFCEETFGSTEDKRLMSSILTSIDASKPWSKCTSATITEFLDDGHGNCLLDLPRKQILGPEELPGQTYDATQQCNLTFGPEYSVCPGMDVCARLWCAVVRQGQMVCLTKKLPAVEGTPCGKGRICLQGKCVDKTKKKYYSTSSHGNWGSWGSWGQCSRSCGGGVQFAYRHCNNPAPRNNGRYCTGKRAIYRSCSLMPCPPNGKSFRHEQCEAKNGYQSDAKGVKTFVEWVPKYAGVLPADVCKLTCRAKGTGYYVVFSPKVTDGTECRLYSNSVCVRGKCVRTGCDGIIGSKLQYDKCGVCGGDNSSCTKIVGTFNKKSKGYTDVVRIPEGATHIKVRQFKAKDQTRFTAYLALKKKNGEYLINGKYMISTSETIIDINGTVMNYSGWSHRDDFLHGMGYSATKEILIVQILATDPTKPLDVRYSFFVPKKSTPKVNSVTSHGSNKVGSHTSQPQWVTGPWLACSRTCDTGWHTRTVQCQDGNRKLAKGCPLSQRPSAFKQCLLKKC
Outline: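 Percent inhibition of aggrecanase-2 (ADAMTS-5) measured at a single 20 µM compound level. Reported values are means of two experiments, with standard deviations of ±10%.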

Structure (SMILES) | inhibition [%]
CN1CCN(c2c(CC3SC(=S)NC3=O)c(C(F)(F)F)nn2-c2ccccc2)CC1 (stereo unspecified) | < 40
Cn1nc(C(F)(F)F)c(/C=C2\SC(=S)NC2=O)c1SCc1cccs1 | 40
COc1ccc(CSc2c(/C=C3\SC(=S)NC3=O)c(C(F)(F)F)nn2C)cc1 | 53

Further lines, results first:

inhibition [%] | Structure (SMILES)
47 | Cn1nc(C(F)(F)F)c(/C=C2\SC(=S)NC2=O)c1Sc1ccc(Cl)cc1
42 | O=C1NC(=S)S/C1=C\c1c(C(F)(F)F)nn(-c2ccccc2)c1SCc1ccco1
31 | COc1ccc(CCOc2c(/C=C3\SC(=S)NC3=O)c(C(F)(F)F)nn2-c2ccccc2)cc1
45 | CN1CCN(c2c(/C=C3\SC(=S)NC3=O)c(C(F)(F)F)nn2-c2ccccc2)CC1
44 | Cn1nc(C(F)(F)F)c(/C=C2\SC(=S)NC2=O)c1SCc1ccccc1
42 | O=C1NC(=S)SC1Cc1c(C(F)(F)F)nn(-c2ccccc2)c1SCc1ccco1 (stereo unspecified)
28 | Cn1nc(C(F)(F)F)c(/C=C2\SC(=S)NC2=O)c1Sc1ccccc1

The compounds below were run against T2, A disintegrin and metalloproteinase with thrombospondin motifs 4 (Homo sapiens, UniProt O75173) (assay: Inhibition of ADAMTS4 by FRET assay).
T2 sequence (O75173 whole entry): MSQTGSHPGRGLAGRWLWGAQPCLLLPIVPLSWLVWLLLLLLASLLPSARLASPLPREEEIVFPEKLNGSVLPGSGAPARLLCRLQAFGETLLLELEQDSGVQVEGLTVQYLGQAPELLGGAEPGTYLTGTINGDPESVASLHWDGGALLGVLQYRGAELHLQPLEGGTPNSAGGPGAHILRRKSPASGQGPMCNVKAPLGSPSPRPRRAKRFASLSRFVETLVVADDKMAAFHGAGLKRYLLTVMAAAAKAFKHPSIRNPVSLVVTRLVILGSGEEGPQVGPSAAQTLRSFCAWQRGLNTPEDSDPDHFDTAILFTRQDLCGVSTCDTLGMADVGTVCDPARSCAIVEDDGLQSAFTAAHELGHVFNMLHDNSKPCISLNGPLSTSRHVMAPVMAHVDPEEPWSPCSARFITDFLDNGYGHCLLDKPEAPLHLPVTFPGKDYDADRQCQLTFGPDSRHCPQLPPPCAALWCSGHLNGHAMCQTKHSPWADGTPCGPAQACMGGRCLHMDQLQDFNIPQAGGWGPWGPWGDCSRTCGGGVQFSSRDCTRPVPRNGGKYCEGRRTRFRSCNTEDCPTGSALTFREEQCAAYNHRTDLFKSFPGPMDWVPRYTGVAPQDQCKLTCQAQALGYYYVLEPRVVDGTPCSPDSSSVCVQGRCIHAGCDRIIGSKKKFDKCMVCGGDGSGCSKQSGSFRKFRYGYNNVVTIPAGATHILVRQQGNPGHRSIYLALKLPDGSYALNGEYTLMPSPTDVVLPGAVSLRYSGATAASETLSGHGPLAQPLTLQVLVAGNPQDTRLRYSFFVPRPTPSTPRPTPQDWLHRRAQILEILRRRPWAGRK

IC50 [µM] | Structure (SMILES)
7.5 | Cn1nc(C(F)(F)F)c(/C=C2\SC(=S)NC2=O)c1SCc1ccc(C(C)(C)C)cc1

What follows are compounds tested against T3, A disintegrin and metalloproteinase with thrombospondin motifs 5 (Homo sapiens, UniProt Q9UNA0) (assay: Inhibition of ADAMTS5 by FRET assay).
T3 sequence (Q9UNA0 whole entry): T1 sequence (whole entry)
Outline: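 Aggrecanase-2 (ADAMTS-5) inhibition reported as IC50 in µM. Values are means of two independent experiments, with standard deviations of ±10%.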

Structure (SMILES) | IC50 [µM]
Cn1nc(C(F)(F)F)c(/C=C2\SC(=S)NC2=O)c1SCc1ccc(Cl)cc1 | 1.1
O=C1NC(=S)S/C1=C\c1c(-c2ccccc2)nn(-c2ccccc2)c1SCc1ccco1 | 6.7
O=C1NC(=S)S/C1=C\c1c(C(F)(F)F)nn(-c2ccccc2)c1OCCc1ccc(F)cc1 | 7.1
Cn1nc(C(F)(F)F)c(/C=C2\SC(=S)NC2=O)c1N1CCN(c2ccc(Cl)cc2)CC1 | 9
O=C1NC(=S)SC1Cc1c(C(F)(F)F)nn(-c2ccccc2)c1SCc1ccc(Cl)cc1 (stereo unspecified) | 5.8
O=C1NC(=S)S/C1=C\c1c(C(F)(F)F)nn(-c2ccccc2)c1SCc1ccccc1 | 16.9
O=C1NC(=S)S/C1=C\c1c(C(F)(F)F)nn(C2CCCCC2)c1N1CCN(c2ncccn2)CC1 | 11.7
O=C1NC(=S)S/C1=C\c1c(C(F)(F)F)nn(-c2ccccc2)c1N1CCN(c2ccc(Cl)cc2)CC1 | 2.1
O=C1NC(=S)S/C1=C\c1c(-c2ccccc2)nn(-c2ccccc2)c1SCc1cccs1 | 3.7
O=C1NC(=S)S/C1=C\c1c(C(F)(F)F)nn(-c2ccccc2)c1OCCc1cccs1 | 9.1

Further lines, results first:

IC50 [µM] | Structure (SMILES)
23.2 | Cn1nc(C(F)(F)F)c(/C=C2\SC(=S)NC2=O)c1SCc1ccccc1Cl
4.6 | CN1CCN(c2c(/C=C3\SC(=S)NC3=O)c(-c3ccccc3)nn2-c2ccccc2)CC1
2.5 | O=C1NC(=S)S/C1=C\c1c(C(F)(F)F)nn(-c2ccccc2)c1SCc1ccc(Cl)cc1
8 | O=C1NC(=S)S/C1=C\c1c(-c2ccccc2)nn(C2CCCCC2)c1N1CCN(c2ncccn2)CC1
4.6 | O=C1NC(=S)S/C1=C\c1c(-c2ccccc2)nn(C2CCCCC2)c1SCc1ccco1
4.2 | O=C1NC(=S)S/C1=C\c1c(C(F)(F)F)nn(C2CCCCC2)c1SCc1ccc(Cl)cc1
8.3 | Cc1ccc(Sc2c(/C=C3\SC(=S)NC3=O)c(-c3ccccc3)nn2C)cc1
2.2 | Cn1nc(C(F)(F)F)c(/C=C2\SC(=S)NC2=O)c1SCc1ccc(C(C)(C)C)cc1
14.1 | Cn1nc(-c2ccccc2)c(/C=C2\SC(=S)NC2=O)c1SCc1ccco1
4.2 | O=C1NC(=S)S/C1=C\c1c(C(F)(F)F)nn(-c2ccccc2)c1OCCc1ccc(Cl)cc1
